Test results as given in ChEMBL document CHEMBL2062401, “New pyrimido[5,4-e]pyrrolo[1,2-c]pyrimidines: synthesis, 2D-QSAR, anti-inflammatory, analgesic and ulcerogenicity studies” (Eur J Med Chem, 2012).
Activity calls are given as the source filed them. The calls are words filed in the database; no cut-off is given here.

Columns and labels:
Rattus norvegicus [1] = assay: Antiinflammatory activity in Wistar albino rat assessed as inhibition of carrageenan-induced paw edema at 0.029 mmol/kg, po dosed 1 hr before carrageenan challenge measured 1 hr post carrageenan-induced inflammation; format: functional
Procedure, shortened: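 Wistar albino rats of both sexes, 120–150 g, six per group, food withdrawn the day before. Given orally 0.029 mmol/kg in saline with a few drops of Tween 80, by stomach tube, 1 h before subplantar s.c. carrageenan (0.1 ml of 1%) into the right hind paw. Paw thickness measured at 1, 2, 3 and 4 h against baseline. % inhibition = 100 × (1 − Vt/Vc).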

Rattus norvegicus [2] = assay: Antiinflammatory activity in Wistar albino rat assessed as inhibition of carrageenan-induced paw edema at 1 mg/kg, po dosed 1 hr before carrageenan challenge measured after carrageenan-induced inflammation; format: functional
Procedure, shortened: (§1)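 Rat carrageenan paw oedema, six animals per group. Oral doses of 1, 2, 4 and 6 mg/kg in saline/Tween 80 given 1 h before 0.1 ml of 1% carrageenan s.c. into the right hind paw. Oedema measured as thickness increase over baseline. % inhibition = 100 × (1 − Vt/Vc). IC50 derived from the dose–response and reported in mg/kg and µmol/kg.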

Rattus norvegicus [3] = assay: Antiinflammatory activity in Wistar albino rat assessed as inhibition of carrageenan-induced paw edema at 2 mg/kg, po dosed 1 hr before carrageenan challenge measured after carrageenan-induced inflammation; format: functional; procedure, shortened: as §1
Rattus norvegicus [4] = assay: Antiinflammatory activity in Wistar albino rat assessed as inhibition of carrageenan-induced paw edema at 4 mg/kg, po dosed 1 hr before carrageenan challenge measured after carrageenan-induced inflammation; format: functional; procedure, shortened: as §1
Rattus norvegicus [5] = assay: Antiinflammatory activity in Wistar albino rat assessed as inhibition of carrageenan-induced paw edema at 6 mg/kg, po dosed 1 hr before carrageenan challenge measured after carrageenan-induced inflammation; format: functional; procedure, shortened: as §1
Rattus norvegicus [6] = assay: Antiinflammatory activity in po dosed Wistar albino rat assessed as inhibition of carrageenan-induced paw edema dosed 1 hr before carrageenan challenge measured after carrageenan-induced inflammation; format: functional, organism-based; procedure, shortened: as §1
Rattus norvegicus [7] = assay: Gastrointestinal toxicity in Wistar albino rat assessed as incidence of stomach ulceration at 0.029 mmol/kg, po; format: organism-based; conditions: in vivo
Procedure, shortened: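 Rats given single oral dose suspended in saline with few drops Tween 80 (groups of 6); killed under deep ether anaesthesia 5 h after treatment; stomach opened along greater curvature and examined for lesions or bleeding; ulceration expressed as number of rats affected per group.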

Mus musculus [8] = assay: Analgesic activity in Swiss albino mouse assessed as inhibition of acetic acid-induced writhing at 0.029 mmol/kg. po dosed 1 hr before acetic acid challenge and measured during 30 mins post acetic acid challenge; format: functional
Procedure, shortened: (§2)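 Swiss albino mice of either sex, 18–22 g, six per group. Oral suspension at 0.029 mmol/kg given 1 h before 0.3 ml of 1% acetic acid i.p. Contractions counted for 30 min, starting 5 min after injection. % protection = (n − n')/n × 100 against control writhing. Potency% = % inhibition of test / % inhibition of indomethacin × 100. Mean ± SEM, ANOVA with post hoc test.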

Mus musculus [9] = assay: Analgesic activity in Swiss albino mouse assessed as inhibition of acetic acid-induced writhing at 0.029 mmol/kg. po dosed 1 hr before acetic acid challenge and measured during 30 mins post acetic acid challenge relative to indomethacin; format: functional; conditions: read-out: INH; procedure, shortened: as §2
Rattus norvegicus [10] = assay: Gastrointestinal toxicity in Wistar albino rat assessed as incidence of stomach ulceration at 0.029 mmol/kg, po followed by another two compound doses in second and third days measured on fourth day post dose by acute ulcerogenicity study; format: organism-based; conditions: in vivo
Procedure, shortened: (§3)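 Adult Wistar rats of both sexes, 120–150 g, groups of 6, fasted 20 h; oral dose suspended in 1% Tween (vehicle group 1% Tween); fasted 2 h, fed 2 h, fasted 20 h; further doses on days 2 and 3. Scored: % incidence/10, mean ulcers per rat, mean severity score; ulcer index = sum of the three.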

Rattus norvegicus [11] = assay: Gastrointestinal toxicity in Wistar albino rat assessed as stomach ulcer index at 0.029 mmol/kg, po followed by another two compound doses in second and third days measured on fourth day post dose by acute ulcerogenicity study; format: organism-based; conditions: in vivo; procedure, shortened: as §3
[12] = Lipophilicity, log P of the compound; format: physicochemical; conditions: octanol/water
Rattus norvegicus [13] = assay: Antiinflammatory activity in Wistar albino rat assessed as inhibition of carrageenan-induced paw edema at 0.029 mmol/kg, po dosed 1 hr before carrageenan challenge measured 2 hrs post carrageenan-induced inflammation
Rattus norvegicus [14] = assay: Antiinflammatory activity in Wistar albino rat assessed as inhibition of carrageenan-induced paw edema at 0.029 mmol/kg, po dosed 1 hr before carrageenan challenge measured 3 hrs post carrageenan-induced inflammation
Rattus norvegicus [15] = assay: Antiinflammatory activity in Wistar albino rat assessed as inhibition of carrageenan-induced paw edema at 0.029 mmol/kg, po dosed 1 hr before carrageenan challenge measured 4 hrs post carrageenan-induced inflammation
Homo sapiens = species: Homo sapiens; assay: Selectivity index, ratio of inhibition of COX1 to inhibition of COX2 by Cayman's COX activity assay
Procedure, shortened: (§4)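 COX peroxidase activity measured with a commercial COX activity assay kit (Kulmacz and Lands method), per manufacturer's instructions; % inhibition of COX-1 and COX-2 determined, selectivity expressed as ratio of COX-1 to COX-2 % inhibition.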

[16] = biological target: Prostaglandin G/H synthase 1 (Homo sapiens) (UniProt P23219); assay: Inhibition of COX1 by Cayman's COX activity assay; procedure, shortened: as §4
Prostaglandin G/H synthase 1 (Homo sapiens), sequence (P23219 whole entry): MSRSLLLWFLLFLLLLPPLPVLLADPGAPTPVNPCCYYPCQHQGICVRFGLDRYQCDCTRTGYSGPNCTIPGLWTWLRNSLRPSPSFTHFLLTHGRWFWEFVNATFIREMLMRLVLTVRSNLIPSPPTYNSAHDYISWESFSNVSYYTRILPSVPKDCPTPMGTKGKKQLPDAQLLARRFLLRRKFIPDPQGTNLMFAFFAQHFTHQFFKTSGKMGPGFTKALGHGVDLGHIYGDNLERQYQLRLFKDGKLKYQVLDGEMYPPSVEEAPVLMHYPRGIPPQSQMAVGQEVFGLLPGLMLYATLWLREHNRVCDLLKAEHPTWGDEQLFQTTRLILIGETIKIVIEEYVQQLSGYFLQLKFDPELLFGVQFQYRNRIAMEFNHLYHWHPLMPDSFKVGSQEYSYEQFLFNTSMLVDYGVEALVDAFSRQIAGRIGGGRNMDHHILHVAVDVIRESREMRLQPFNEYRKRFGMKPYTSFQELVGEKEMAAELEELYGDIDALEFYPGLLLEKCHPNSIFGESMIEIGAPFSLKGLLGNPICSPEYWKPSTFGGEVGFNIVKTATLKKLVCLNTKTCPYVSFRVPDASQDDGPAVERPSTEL

Row | SMILES | inhibition in vivo at 29 µmol/kg (Rattus norvegicus [1]) [%] | inhibition in vivo at 1 mg/kg (Rattus norvegicus [2]) [%] | inhibition in vivo at 2 mg/kg (Rattus norvegicus [3]) [%] | inhibition in vivo at 4 mg/kg (Rattus norvegicus [4]) [%] | inhibition in vivo at 6 mg/kg (Rattus norvegicus [5]) [%] | IC50 (Rattus norvegicus [6]) [µmol/kg] | Activity (Rattus norvegicus [7]) | inhibition in vivo at 29 µmol/kg (Mus musculus [8]) [%] | writhing inhibition relative to indomethacin (potency %) at 29 µmol/kg (Mus musculus [9]) [%] | Activity (Rattus norvegicus [10]) [%] | UI (Rattus norvegicus [11]) | logP [12] | inhibition in vivo at 29 µmol/kg (Rattus norvegicus [13]) [%] | inhibition in vivo at 29 µmol/kg (Rattus norvegicus [14]) [%] | inhibition in vivo at 29 µmol/kg (Rattus norvegicus [15]) [%] | Ratio (Homo sapiens) | inhibition [16]
1 | CCOC(=O)Cc1nc2c(c(=O)[nH]1)C1CCCN1C(=O)N2c1ccccc1 (centres undefined) | 81 | 12 | 32 | 60 | 64 | 11 | Non-toxic | 70.8 | 107 | 5 | 7 | 1.53 | 80 | 90 | 89 |  | 
2 | Cc1c(NC(=O)c2nc3c(c(=O)[nH]2)C2CCCN2C(=O)N3c2ccccc2)c(=O)n(-c2ccccc2)n1C (centres undefined) | 78 | 30 | 48 | 78 | 77 | 6 | Non-toxic | 63.3 | 95.7 | 5 | 7.16 | 2.09 | 68 | 78 | 83 | 1.3 | Active
3 | Cc1cc(-c2ccccc2)nn1C(=O)c1nc2c(c(=O)[nH]1)C1CCCN1C(=O)N2c1ccccc1 (centres undefined) | 78 | 20 | 45 | 65 | 60 | 8 | Non-toxic | 39.6 | 59.8 | 6.66 | 10.94 | 3.7 | 65 | 59 | 62 | 1.02 | Active
4 | O=C(O)Cc1nc2c(c(=O)[nH]1)C1CCCN1C(=O)N2c1ccccc1 (centres undefined) | 77 | 20 | 40 | 64 | 74 | 10 | Toxic | 57.6 | 87.2 | 8.33 | 10.49 | 0.749 | 70 | 72 | 80 |  | 
